Series [1] in a line: Cytotoxicity assay. The settings on record: human, HepG2 cells. The series is classed as cell-based. The method, boiled down:
(§1)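 MTT assay. Cells were seeded at 2–3×10⁴ cells/well and cultured 24 h. Test compound was added at a final 0.1–100 μM for 48 h. MTT (5 mg in PBS, pH 7.2) was added for 4 h at 37°C, then DMSO. Absorbance was read at 540 nm; % viability = treated/untreated absorbance ×100; n=3.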

Another series deals with T1, human GPR119 (Homo sapiens, UniProt Q8TDV5).
T1 sequence (Q8TDV5 1-335): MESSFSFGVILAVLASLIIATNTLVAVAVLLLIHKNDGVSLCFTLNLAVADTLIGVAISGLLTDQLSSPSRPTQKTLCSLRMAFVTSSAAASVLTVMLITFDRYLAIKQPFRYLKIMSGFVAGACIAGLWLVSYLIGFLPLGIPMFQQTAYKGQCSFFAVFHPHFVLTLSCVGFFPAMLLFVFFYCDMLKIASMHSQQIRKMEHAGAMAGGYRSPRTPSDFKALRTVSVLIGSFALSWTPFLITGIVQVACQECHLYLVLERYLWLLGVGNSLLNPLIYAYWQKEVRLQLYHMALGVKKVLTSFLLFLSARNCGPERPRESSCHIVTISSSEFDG
Briefly: cAMP accumulation assay. The series is classed as cell-based. The method, boiled down: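 CHO-K1 cells carry doxycycline-inducible human GPR119 and a CRE-driven beta-lactamase reporter. Cells were seeded at 10⁴ cells/well, induced with doxycycline 1 ug/mL, and treated 5 h with test compound at varying concentrations (DMSO stocks diluted in medium). cAMP was read by ratiometric FRET beta-lactamase substrate, in triplicate per concentration, from ≥3 independent experiments.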

Series [2] can be described thus: Cytotoxicity assay. The series is classed as cell-based. The settings on record: mouse, GLUTag L cells. The method, boiled down:
as §1

Series [3] relates to HIT-T15, GLUTag, and HepG2. Briefly: Cytotoxicity assay. The series is classed as cell-based. As to conditions: MTT, 48 h. An outline of the steps:
as §1

In the next series the test system is GLUTag cells. Briefly: GLP-1 release assay. The series is classed as cell-based, murine. The method, boiled down: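 GLUTag cells (DMEM, 10% FBS) were seeded at 10⁵ cells/well and grown 48 h. They were washed twice with serum-free DMEM, then exposed to 0.1 uM test compound in serum-free DMEM at 37°C for 120 min. Supernatant was clarified by 5-min centrifugation, and GLP-1 was measured by ELISA in triplicate.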

The next series relates to DIO mice. Nature of the series: Oral glucose tolerance test, repeat administration for 4 weeks in DIO mice. Type of series: in vivo. The method, boiled down:
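17-week-old male DIO mice were dosed orally once daily for 4 weeks with vehicle (0.5% methyl cellulose), test compound, MBX2982 10 mg/kg, linagliptin 1 mg/kg, or combinations. OGTT was run on days 1 and 29 in overnight-fasted mice: dose, then an oral 2 g/kg glucose bolus 30 min later. Tail-vein glucose was read by glucometer at 0–120 min, and AUC0–2h was calculated.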

Series [4] in a line: Aqueous solubility in the buffer. The series is classed as physicochemical.
The nature of series [5]: Pharmacokinetics of YH18968 in normal mice. The settings on record: male, C57BL/6J, mouse, plasma. The series is classed as in vivo, C57BL/6J mice. An outline of the steps:
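Overnight-fasted 8-week-old male C57BL/6J mice, with free access to water, received 1 mg/kg iv via tail vein or oral doses of 1, 10 and 100 mg/kg as a suspension in 0.5% methyl cellulose; n=2 per time point. Plasma underwent protein precipitation and LC-MS/MS quantification. Parameters, including F, came from non-compartmental analysis.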

Another series relates to HIT-T15 cells. Nature of the series: Insulin release assay. The series is classed as cell-based, hamster. The method, boiled down: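 HIT-T15 cells were seeded at 2×10⁵ cells/well and grown 48 h. They were washed in Krebs-Ringer bicarbonate buffer (pH 7.4, 0.2% BSA) and preincubated 60 min at 37°C with 5 mM glucose. Stimulation was with 0.1 uM test compound at 15 mM glucose, 60 min, 37°C; GSIS used 100 nM at 0, 3 and 15 mM glucose, 1 h. Supernatant insulin was measured by ELISA in triplicate.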

Series [6] concerns normal C57BL/6J mice. Nature of the series: Blood active GLP-1 levels after single oral administration in normal mice. As to conditions: 10 mg/kg oral, 30 minutes after administration, overnight-fasted mice. The series is classed as in vivo. The method, boiled down: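 Overnight-fasted male C57BL/6J mice (n=6) got a single oral dose of test compound, alone or with linagliptin (1 mg/kg). The control got 0.5% methyl cellulose vehicle. Blood was drawn 30 min after dosing, and active GLP-1 was measured against the vehicle group.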

In series [7] the test system is normal C57BL/6J mice. Nature of the series: Oral glucose tolerance test, single administration in normal mice. Type of series: in vivo.

Three molecules from PMC5839499 (Biomolecules & Therapeutics, 2018) can be followed below.

SMILES strings stand for the structures. “Also recorded” adds a separate entry of the source.

As usually defined, the CC50 is the concentration at which the toxic effect on the cells reaches its halfway point. As a reminder, the EC50 is the concentration giving half of the maximal effect. Turning to `CCc1cnc(N2CCC(c3nc(COc4ccc(-n5cnnn5)cc4)cs3)CC2)nc1` [MBX2982, reference compound], the CC50 at 48 h in “Cytotoxicity assay [1]” was 15900 nM; in the series “Cytotoxicity assay [2]”, 12200 nM. The molecule further gave an EC50 at human GPR119 of 11.2 nM. In addition, the “concentration up to which cytotoxicity was not observed” value in series [3] was determined as 1000 nM.

A word on the AUC(0-inf): it is the area under the concentration-time curve extrapolated to infinity. High values mean high exposure, low ones low exposure. The AUC(0-t) is the area under the concentration-time curve up to a stated or last time point. The MRT is a mean duration of stay, worked out from the concentration-time curve. The term Vd denotes the apparent volume that relates the amount in the body to the concentration in plasma or blood. What is called clearance is the rate of elimination divided by the concentration. Higher therefore signals a high capacity for elimination. By Tmax is commonly meant the time at which the peak concentration occurs. By bioavailability is commonly meant dose-corrected exposure relative to a reference, in per cent. The low end stands for poor availability, the high end for good availability. By Cmax is commonly meant the highest concentration seen after dosing. What is called half-life is the time needed for the level to fall by half in the phase considered. Low readings indicate fast loss, high ones slow loss. With `CC(C)c1nc(N2CCN(c3ncc(-c4ccc(-n5cnn([C@H]6CCOC6)c5=O)c(F)c4)cc3C#N)CC2)no1` [YH18968, (S)-5-(3-fluoro-4-(5-oxo-1-(tetrahydrofuran-3-yl)-1,5-dihydro-4H-1,2,4-triazol-4-yl)phenyl)-2-(4-(5-isopropyl-1,2,4-oxadiazol-3-yl)piperazin-1-yl)nicotinonitrile], in the series with GLUTag cells (GLUTag cell, 0.1 uM, 120 min), the GLP-1 secretion turned out to be 2.3 fold. For the same molecule, the concentration giving a half-maximal response (EC50) with GLUTag cells (Mus musculus, GLUTag, read-out: EC50, GLP-1 secretion) was 0.1 nM. For the same molecule, the “AUC for blood glucose in OGTT versus vehicle control, day 1” value with DIO mice (1 mg/kg oral once daily, day 1, DIO mice) was “significantly lowered; also recorded: significant decrease”. Also, in the series on DIO mice (1 mg/kg oral, day 1, DIO mice), the “glucose lowering effect compared with 10 mg/kg of MBX2982, day 1” value is reported as “more potent glucose lowering effect”. For the same molecule, the aqueous solubility entry in series [4] was “poor”. In series [5] (iv, 1 mg/kg), this molecule yielded an area under the curve AUC(0-inf) of 1620 ng·h/mL, an area under the curve AUC(0-t) of 1380 ng·h/mL, a mean residence time (MRT) of 3.4 h and a Vd of 2.11 L/kg. The same molecule had a clearance in [5] (iv, 1 mg/kg) of 10.3 mL/min/kg. In series [5] (po), the time of peak concentration (Tmax) was 0.5 h and the bioavailability lay within 4.8 to 40%. For the same molecule, in series [5] (po, 1 mg/kg), the AUC(0-inf) was 720 ng·h/mL, the AUC(0-t) amounted to 550 ng·h/mL, the Cmax was 169 ng/mL and the time to peak (Tmax) was 0.5 h. In series [5] (po, 1 mg/kg), this molecule showed a bioavailability of 40% and a half-life of 3.1 h. Also, in series [5] (po, 10 mg/kg), the total exposure AUC(0-inf) turned out to be 2960 ng·h/mL, the AUC(0-t) is 2470 ng·h/mL, the Cmax was 760 ng/mL and the Tmax was 0.5 h. In addition, in [5] (po, 10 mg/kg), the bioavailability was found to be 18% and the half-life was 2.6 h. Further, in [5] (po, 100 mg/kg), the total exposure AUC(0-inf) amounted to 15800 ng·h/mL, the AUC(0-t) is 6540 ng·h/mL, the concentration peaked (Cmax) at 1470 ng/mL and the time of peak concentration (Tmax) turned out to be 0.5 h. In [5] (po, 100 mg/kg), the bioavailability amounted to 4.8% and the half-life was 9.2 h. In addition, on human GPR119, the EC50 was 2.8 nM. In addition, on human GPR119 (more potent than MBX2982 (EC50 11.2 nM, same assay)), the “potency on human GPR119 relative to MBX2982” value is “approximately 4 fold”. Further, the “potency of human GPR119 activation relative to MBX2982” value at human GPR119 (more potent than the reported effect of MBX2982 (EC50 8.33 nM, HEK293)) was “approximately 3 fold”. For the same molecule, in the series with HIT-T15 cells (100 nM, 3 and 15 mM glucose, 1 h), the “glucose-stimulated insulin secretion (GSIS)” value is “enhanced in a glucose-dependent manner”. In addition, the “insulin release without glucose” value with HIT-T15 cells (100 nM, cells incubated without glucose, 1 h) was “no effect”. In the series on HIT-T15 cells (HIT-T15 cell, 0.1 uM, 15 mM glucose, 60 min), this molecule had an insulin secretion of 1.9 fold. Moreover, the “increase of active GLP-1 levels compared to the vehicle control” value with normal C57BL/6J mice [6] was 2.7 fold. In addition, in series [3], the “concentration up to which cytotoxicity was not observed” value amounted to 5000 nM. Moreover, in the series on normal C57BL/6J mice [7] (single oral 0.1, 1, and 10 mg/kg, dose-dependent), the “AUC for blood glucose in OGTT versus vehicle control” value is “significantly lowered”. In addition, in the series on normal C57BL/6J mice [7] (single oral 1 and 10 mg/kg), the “glucose lowering effect compared with 30 mg/kg of MBX2982” value is “more potent glucose lowering effects”.

For `CC#CCn1c(N2CCC[C@@H](N)C2)nc2c1c(=O)n(Cc1nc(C)c3ccccc3n1)c(=O)n2C` [linagliptin, reference compound], in the series on DIO mice (1 mg/kg of linagliptin, DIO mice), the “AUC blood glucose level in OGTT” value was “near normal range”.
